Source: ChEMBL document CHEMBL1156834, “Syntheses and biological activities of KRN7000 analogues having aromatic residues in the acyl and backbone chains with varying stereochemistry” (Bioorg Med Chem Lett, 2010)
The source made the active and inactive calls.

Columns and labels:
Format in all cases: cell-based
[1] = target: T1, Antigen-presenting glycoprotein CD1d (Homo sapiens) (UniProt P15813); assay: Induction of CD1D-mediated IFN-gamma production in human iNKT cells expressing CD4 at 25 to 400 nM after 18 hrs by ELISA
T1 sequence (whole entry): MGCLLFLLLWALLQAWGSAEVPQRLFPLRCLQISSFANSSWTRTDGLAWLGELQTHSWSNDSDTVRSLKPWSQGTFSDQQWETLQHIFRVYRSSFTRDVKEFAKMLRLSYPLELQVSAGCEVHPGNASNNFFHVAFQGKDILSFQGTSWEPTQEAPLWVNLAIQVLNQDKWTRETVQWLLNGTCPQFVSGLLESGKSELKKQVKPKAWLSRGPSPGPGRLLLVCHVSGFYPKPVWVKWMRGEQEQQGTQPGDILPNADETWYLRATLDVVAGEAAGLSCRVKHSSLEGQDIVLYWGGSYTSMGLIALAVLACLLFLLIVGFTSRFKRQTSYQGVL
In short: (§1)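 CD4⁺ human iNKT clone HDD11 with CD1d-transfected HeLa cells as APC, in RPMI-1640 plus 10% FBS. 2.5 × 10⁴ HeLa cells were pulsed with glycolipid for 18 h at 37 °C, washed, then given fresh glycolipid-free medium with 2.5 × 10⁴ iNKT cells. Supernatants were taken after a further 18 h at 37 °C, and cytokine was measured by capture ELISA.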

[2] = target: T1, Antigen-presenting glycoprotein CD1d (Homo sapiens); assay: Induction of CD1D-mediated IL-13 production in human iNKT cells expressing CD4 at 25 to 400 nM after 18 hrs by ELISA; in short: as §1
[3] = target: T1, Antigen-presenting glycoprotein CD1d (Homo sapiens); assay: Induction of CD1D-mediated IL-4 production in human iNKT cells expressing CD4 at 25 to 400 nM after 18 hrs by ELISA; in short: as §1
[4] = target: T1, Antigen-presenting glycoprotein CD1d (Homo sapiens); assay: Induction of CD1D-mediated IL-13 production in human iNKT cells expressing CD4 at 400 nM after 18 hrs by ELISA; in short: as §1
[5] = target: T1, Antigen-presenting glycoprotein CD1d (Homo sapiens); assay: Induction of CD1D-mediated IL-4 production in human iNKT cells expressing CD4 at 25 nM after 18 hrs by ELISA; in short: as §1
[6] = target: T1, Antigen-presenting glycoprotein CD1d (Homo sapiens); assay: Induction of CD1D-mediated IL-13 production in human iNKT cells expressing CD4 at 25 nM after 18 hrs by ELISA; in short: as §1
[7] = target: T1, Antigen-presenting glycoprotein CD1d (Homo sapiens); assay: Induction of CD1D-mediated IFN-gamma production in human iNKT cells expressing CD4 at 25 nM after 18 hrs by ELISA; in short: as §1

Measured: Activity

CCCCCCCCCCCCCCCCCCCCCCCCCC(=O)N[C@@H](CO[C@H]1O[C@H](CO)[C@H](O)[C@H](O)[C@H]1O)[C@H](O)[C@H](O)CCCc1ccccc1
active: [1] | [2] | [3] | [4]

CCCCCCCCCCCCCCC[C@H](O)[C@H](CO[C@H]1O[C@H](CO)[C@H](O)[C@H](O)[C@H]1O)NC(=O)CCCCCCCCCc1ccccc1
active: [5] | [6] | [7] | [4]

CCCCCCCCCCCCCCCCCCCCCCCCCC(=O)N[C@@H](CO[C@H]1O[C@H](CO)[C@H](O)[C@H](O)[C@H]1O)[C@H](O)[C@@H](O)CCCc1ccccc1
active: [5] | [6] | [7] | [4]

CCCCCCCCCCCCCCCCCCCCCCCCCC(=O)N[C@H](CCCCCCCCCCCCCCCC)CO[C@H]1O[C@H](CO)[C@H](O)[C@H](O)[C@H]1O
active: [5] | [6] | [7] | [4]

CCCCCCCCCCCCCC[C@H](O)[C@H](O)[C@H](CO[C@H]1O[C@H](CO)[C@H](O)[C@H](O)[C@H]1O)NC(=O)CCCCCc1ccccc1
active: [5] | [6] | [7] | [4]

CCCCCCCCCCCCCCCC[C@H](CO[C@H]1O[C@H](CO)[C@H](O)[C@H](O)[C@H]1O)NC(=O)CCCCCCCCCc1ccccc1
active: [1] | [2] | [3] | [4]

CCCCCCCCCCCCCCCCCCCCCCCCCC(=O)N[C@@H](CO[C@H]1O[C@H](CO)[C@H](O)[C@H](O)[C@H]1O)[C@@H](O)CCCCCCCCCCCCCCC
active: [5] | [6] | [7] | [4]

CCCCCCCCCCCCCCCCCCCCCCCCCC(=O)N[C@@H](CO[C@H]1O[C@H](CO)[C@H](O)[C@H](O)[C@H]1O)[C@H](O)[C@H](O)CCCCCCCCCCCCCC
active: [4]
